Screening data (PubChem BioAssay)
NPY-Y1 antag: blocks the human neuropeptide Y Y1 receptor; inhibition, % at 3.6 µM; AID 1040; P25929; HEK293-CNG Y1 cells, membrane potential fluorescence; NPY at EC95, then isoproterenol; 200,000 compounds, 1% hits;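 active = inhibition above the campaign mean inhibition of all tested compounds plus 3 SD, cut at about 20% in these data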
Target sequence (P25929 whole entry, looked up): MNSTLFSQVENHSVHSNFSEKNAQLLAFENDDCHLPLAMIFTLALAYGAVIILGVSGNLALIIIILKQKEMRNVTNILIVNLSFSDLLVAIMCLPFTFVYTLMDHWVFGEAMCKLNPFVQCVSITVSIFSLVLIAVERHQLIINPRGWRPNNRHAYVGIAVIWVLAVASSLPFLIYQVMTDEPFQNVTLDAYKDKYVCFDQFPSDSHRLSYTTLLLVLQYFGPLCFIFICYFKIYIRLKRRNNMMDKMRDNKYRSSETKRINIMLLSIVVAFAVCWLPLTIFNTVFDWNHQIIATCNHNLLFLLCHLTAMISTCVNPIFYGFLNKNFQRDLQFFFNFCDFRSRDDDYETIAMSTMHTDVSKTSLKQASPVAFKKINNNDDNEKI
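Material: HEK293 Y1/CNG channel cell line | Also added: NPY (25 nM), isoproterenol (1 µM), Ro 20-1724 (25 µM) | Compound: One concentration, 3.6 µM, in 0.4% DMSO | Schedule: 3 h dye uptake, 1 h room-temperature compound, 45 min post-isoproterenol | Signal: Membrane-potential fluorescent dye readout | Read-out: % inhibition of NPY effect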
NPY-Y1 PAM-ag: potentiates or activates human NPY-Y1 receptor. P25929. NPY-Y1 expressing cells, potentiator/agonist activation. activation, % at 3.6 µM. 220,000 compounds, 0.37% hits; in the data active = activation above about 33%, passing the limit was not always enough;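 also: cells stimulated with NPY at EC10 then isoproterenol at EC100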
NPY Y2 blocker: blocks the human neuropeptide Y Y2 receptor; NPY-Y2 expressing cells, antagonist mode; 140,000 compounds, 0.99% hits; P49146; AID 793; inhibition, % at 2.7 µM; in the data active = inhibition above about 17%
NPY-Y2 PAM-ag: human NPY-Y2 potentiation or agonism, primary screen; 220,000 compounds, 0.45% hits; AID 1359; P49146; cells expressing NPY-Y2, potentiator/agonist read-out; activation, % at 3.6 µM; in the data active = activation above about 27%;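 also: cells stimulated with NPY near EC25 plus isoproterenol at EC100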
A number is an active result; . = inactive; / = not tested or not shown. A selection: hits, their analogues and other compounds. The true share with any hit is near 1.8%.

SMILES	NPY-Y1 antag	NPY-Y1 PAM-ag	NPY Y2 blocker	NPY-Y2 PAM-ag
C=CCn1nnnc1-c1cc(Cl)cc(Cl)c1	.	.	/	.
Cc1c(Cc2c(Cl)cccc2Cl)c(=O)ccn1C(C)c1ccccc1 (stereo not given)	.	.	21.9	.
COc1ccc(Nc2nc(N3CCCCC3)c3ccccc3n2)cc1	34	.	41	.
C/C(=N\NC(=O)c1ccccc1[N+](=O)[O-])c1ccc(Br)s1	.	.	/	.
CC(Nc1nc(N2CCCCC2)nc2ccccc12)c1ccccc1 (stereo not given)	46	.	45	.
c1ccc(-c2nc(-n3nc4ccccc4n3)nc3ccccc23)cc1	.	.	26.5	.
CCOC(=O)N1CCC(n2c(SCC(=O)NCCC3=CCCCC3)nc3ccccc3c2=O)CC1	36	.	19	.
CC(C)Cn1c(SCC(=O)N2CCCCC2)nc2ccccc2c1=O	22	.	24	.
CCOC(=O)Cc1csc(NC(=O)CSc2nc(-c3ccccc3)c(C#N)c(=O)[nH]2)n1	21	.	/	.
O=C(COc1ccccc1)Nc1ccc(OC(F)(F)C(F)F)c(NC(=O)COc2ccccc2)c1	24.7	.	34.2	.
c1ccc(-c2ccccc2OCCCN2CCCCC2)cc1	28.0	.	18.0	.
CCOc1ccccc1N(C(=O)c1snc(C(N)=O)c1N)C(C(=O)NC1CCCC1)c1ccco1 (stereo not given)	26.4	.	19.5	.
Cc1nc(CCNC(=O)c2cccs2)cs1	.	.	.	.
O=C(N/N=C/c1cccc2nccnc12)c1ccccc1O	/	.	/	.
CCOC(=O)C1CCN(C(=O)CCS(=O)(=O)c2ccc3c(c2)CCN3C(=O)CC)CC1	.	.	/	.
O=C(NCCc1ccncc1)c1ccccc1F	.	.	.	.
CC(C)c1ccc(NC(=O)C2CCCCC2C(=O)O)cc1 (stereo not given)	.	.	.	.
O=C1NC(=O)C(CC(=O)N(Cc2cccs2)C2(C(=O)NC3CCCC3)CCCCC2)N1 (stereo not given)	.	.	.	.
N#Cc1c(NCCN)nc(-c2ccco2)c2c1CCCC2	44.1	.	22.4	.
NC(=NCCc1ccccc1)NS(=O)(=O)c1ccccc1	.	.	.	.
CC(=O)SC(C)CC(=O)NCc1ccccc1 (stereo not given)	.	118.7	.	54.1
COc1cc(/C=N/N2C(=O)c3ccccc3NC2(C)c2cccc([N+](=O)[O-])c2)cc(Br)c1O (stereo not given)	.	.	17	.
Cc1cnc(NC(=O)C2(c3ccccc3)CC2)s1	.	.	/	.
c1ccc(Cn2c(CNc3nc4ccccc4n3CCN3CCCCC3)nc3ccccc32)cc1	.	.	26.8	.
CCCCC(C)(O)C/C=C/[C@H]1[C@H](O)CC(=O)[C@@H]1CCCCCCC(=O)OC (stereo not given in full)	106.4	.	93.2	.
SMILES	NPY-Y1 antag	NPY-Y1 PAM-ag	NPY Y2 blocker	NPY-Y2 PAM-ag
CCCCC(c1nnnn1C1CCCC1)N1CCN(C2CCCC2)CC1 (stereo not given)	30.9	.	45.9	.
CCn1nc(C)c(NC(=O)Nc2cccc(Cl)c2Cl)c1C	.	.	/	.
Cc1ccc(NC(=O)CCC(=O)NNC(=O)COc2cccc3ccccc23)c(C)c1	.	.	.	.
CC(Nc1nc(-c2ccccc2)nc2ccccc12)c1ccccc1 (stereo not given)	.	.	/	.
CCCCCCOc1ccc(/C(N)=N/O)cc1	.	83.7	.	99.3
CCc1ccc(-c2nc(CSCC(=O)NCc3ccco3)c(C)o2)cc1	21	.	/	.
NS(=O)(=O)c1cccc(NC(=O)CSc2nnc(-c3ccccc3F)n2C2CC2)c1	/	.	/	.
COc1ccccc1N1CCN(C(=O)CSc2nnc3n2C(C)(C)Cc2ccccc2-3)CC1	.	95.8	.	74.9
COCCOC(=O)c1[nH]c2c(c1C)C(=O)CC(c1cccs1)C2 (stereo not given)	.	.	/	.
COc1ccc(/C=C/C(=O)NC(=S)NN2CCCCC2c2cccnc2)cc1OC (stereo not given)	.	.	.	.
O=C1Nc2ccccc2/C1=N\N=C\C1=C(N2CCOCC2)C(=C\c2ccccc2)/CC1	.	46	.	42
CC(=O)Nc1nonc1-c1nc2ccccc2n1CCC(C)C	42.8	.	17.8	.
Cc1ccc(Cl)cc1NC(=O)N[C@@H](CC(C)C)C(=O)O	/	.	/	.
Cc1ccc(N=C(NOCc2ccc(Cl)cc2Cl)c2nonc2N)c(C)c1	31.6	.	20.8	.
CC1CCN(c2nc(-c3ccncc3)nc3ccccc23)CC1	31.0	.	29.5	.
Cc1ccc(Nc2nc(N3CCOCC3)c3ccccc3n2)cc1	23	.	.	.
N#CC(c1ccc(O)cc1)c1ncc(C(F)(F)F)cc1Cl (stereo not given)	.	.	/	.
CCn1c(SCC(=O)Nc2cc(C)on2)nnc1-c1ccc(OC)cc1	.	.	/	.
CCC(CC)C1C(C#N)=C(N)Oc2n[nH]c(C)c21 (stereo not given)	.	.	.	.
CCOc1ccc(N(C(C)=O)c2nc(C)cc(C)c2C#N)cc1	.	.	.	.
Cc1ccc(C#N)c(SCC(=O)Nc2nccs2)n1	.	.	/	.
COC(=O)CSc1nc(N)c2c3c(sc2n1)C(c1ccccc1)SC(c1ccccc1)C3 (stereo not given)	.	80.9	.	55.7
CC(C)CCNC(=O)Cn1c(NCCC(C)C)nc2c1c(=O)n(C)c(=O)n2C	60.3	.	.	.
Cc1ccccc1N=C(NOCc1ccc(Cl)cc1Cl)c1nonc1N	33.1	.	29.6	.
Cc1ccc(CN2CC(C(=O)Nc3cc(S(C)(=O)=O)ccc3Cl)CC2=O)cc1 (stereo not given)	.	.	.	.
SMILES	NPY-Y1 antag	NPY-Y1 PAM-ag	NPY Y2 blocker	NPY-Y2 PAM-ag
COc1ccccc1NS(=O)(=O)c1cc(NC(=O)Nc2ccccc2)ccc1N1CCCCC1	.	58	.	46
CC1=Nc2cccc([N+](=O)[O-])c2NC(=O)C1	.	.	/	.
O=c1[nH]c2ccc(Cl)cc2c(O)c1-c1ccccc1	.	.	17.8	.
COc1ccc(C)cc1NS(=O)(=O)c1ccc(NC(=O)CN(c2cc([N+](=O)[O-])ccc2C)S(C)(=O)=O)cc1	.	40.3	.	26.9
FC(F)(F)c1ccc(Nc2nnnc3ccccc23)cc1	.	.	/	.
Cc1ccc(C(OCC(C)(C)C[N+](C)(C)C)c2ccccc2)cc1 (stereo not given)	.	.	/	.
O=C(NCc1cccs1)C1CC(c2ccc(Cl)cc2)=NO1 (stereo not given)	.	.	/	.
CC(C)NCC(O)COC1CCC(C(C)(C)C)CC1 (stereo not given)	.	.	/	.
COC(/C=C/Nc1ccc(Cl)cc1)=C(C#N)C#N	.	.	/	.
CCCCOc1ccc(Nc2cc(Cl)ccc2C(=O)O)cn1	/	.	/	.
COc1ccc(Nc2nc(N3CCCC3)nc3ccccc23)c(OC)c1	27	.	21	.
